ChEMBL document CHEMBL1132488, “On the bioactive conformation of NAN-190 (1) and MP3022 (2), 5-HT(1A) receptor antagonists” (J Med Chem, 1999)

Tests used:
[1] = organism: Rattus norvegicus; experiment: Effect on 8-OH-DAPT- induced behavioral syndrome(FBP: flat body posture) by the compound in reserpine pretreated rats at a dose of 4.; assay type: functional
Procedure, shortened: (§1)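 Reserpinized male Wistar rats (reserpine 1 mg/kg sc, 18 h before), groups of 6. Compound given ip in 1% Tween 80 60 min before 8-OH-DPAT 5 mg/kg sc. FBP/FT rated 0–3 at 3, 6, 9, 12 and 15 min after agonist, summed (max 15). Mean ± SEM; Newman–Keuls test; ED50 with range.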

[2] = system: Rattus norvegicus; experiment: Effect on 8-OH-DPAT-Induced LLR(lower lip retraction) in rats at a dose of 32 mg/kg; assay type: functional
Procedure, shortened: (§2)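 Male Wistar rats, groups of 6. Compound given ip in 1% Tween 80 45 min before 8-OH-DPAT 1 mg/kg sc. Lower incisor visibility scored 0/0.5/1 at 15, 30 and 45 min after agonist, summed (max 3). Mean ± SEM; Newman–Keuls test; ED50 with range.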

[3] = organism: Rattus norvegicus; experiment: Induction of behavioral syndrome(FT: forepaw treading) by the compound in reserpine pretreated rats at a dose of 4.; assay type: functional
Procedure, shortened: (§3)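 Male Wistar rats (260–300 g) were given reserpine 1 mg/kg sc in saline 18 h before testing. Test compound was then given alone ip as a 1% Tween 80 suspension (2 mL/kg). FBP and FT were each scored 0–3 and summed (maximum 15). n=6 per group; mean ± SEM; Newman–Keuls test.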

[4] = molecular target: T1, 5-hydroxytryptamine receptor 1A (Rattus norvegicus, UniProt P19327); experiment: Ability to displace [3H]8-OH-DPAT from 5-hydroxytryptamine 1A receptor
T1 sequence (P19327 whole entry): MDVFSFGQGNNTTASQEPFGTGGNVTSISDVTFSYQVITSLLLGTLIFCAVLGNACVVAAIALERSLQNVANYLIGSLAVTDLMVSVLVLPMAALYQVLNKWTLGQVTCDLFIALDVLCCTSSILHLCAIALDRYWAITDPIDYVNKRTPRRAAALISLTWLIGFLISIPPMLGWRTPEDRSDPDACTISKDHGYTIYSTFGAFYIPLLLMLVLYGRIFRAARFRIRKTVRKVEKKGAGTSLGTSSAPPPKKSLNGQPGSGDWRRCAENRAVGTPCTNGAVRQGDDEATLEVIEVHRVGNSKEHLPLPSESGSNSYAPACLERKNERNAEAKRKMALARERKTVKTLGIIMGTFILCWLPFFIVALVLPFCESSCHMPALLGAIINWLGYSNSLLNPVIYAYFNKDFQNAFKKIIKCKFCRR
Procedure, shortened: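 Rat hippocampal membranes, [3H]8-OH-DPAT radioligand. Ki from at least three competition experiments, each with 10–14 drug concentrations run in triplicate. Ki calculated with the Cheng–Prusoff equation.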

[5] = organism: Rattus norvegicus; experiment: Dose inhibiting 8-OH-DPAT-induced behavioral syndrome(FBP: flat body posture) by the compound in reserpine pretreated rats.
[6] = organism: Rattus norvegicus; experiment: Effect on 8-OH-DAPT- induced behavioral syndrome(FT: forepaw treading) by the compound in reserpine pretreated rats at a dose of 8.; assay type: functional; procedure, shortened: as §1
[7] = system: Rattus norvegicus; experiment: Induction of LLR(lower lip retraction) by the compound in rats at a dose of 16 mg/kg; assay type: functional
Procedure, shortened: (§4)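 Male Wistar rats, groups of 6, given compound alone ip as 1% Tween 80 suspension. Lower incisor visibility scored 0/0.5/1 at 15, 30 and 45 min after dosing, summed (max 3 per rat). Mean ± SEM versus vehicle, Newman–Keuls test; ED50 with range.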

[8] = organism: Rattus norvegicus; experiment: Induction of behavioral syndrome(FBP: flat body posture) by the compound in reserpine pretreated rats at a dose of 4.; assay type: functional; procedure, shortened: as §3
[9] = organism: Rattus norvegicus; experiment: Effect on 8-OH-DAPT- induced behavioral syndrome(FBP: flat body posture) by the compound in reserpine pretreated rats at a dose of 16.; assay type: functional; procedure, shortened: as §1
[10] = system: Rattus norvegicus; experiment: Induction of LLR(lower lip retraction) by the compound in rats at a dose of 32 mg/kg; assay type: functional; procedure, shortened: as §4
[11] = system: Rattus norvegicus; experiment: Effect on 8-OH-DPAT-Induced LLR(lower lip retraction) in rats at a dose of 8 mg/kg; assay type: functional; procedure, shortened: as §2
[12] = organism: Rattus norvegicus; experiment: Induction of behavioral syndrome(FBP: flat body posture) by the compound in reserpine pretreated rats at a dose of 8.; assay type: functional; procedure, shortened: as §3
[13] = organism: Rattus norvegicus; experiment: Induction of behavioral syndrome(FBP: flat body posture) by the compound in reserpine pretreated rats at a dose of 16.; assay type: functional
Procedure, shortened: (§5)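 Male Wistar rats (260–300 g), groups of 6, given reserpine 1 mg/kg sc 18 h before test. Compounds given ip as 1% Tween 80 suspension. FBP and FT rated 0–3 in 45-s sessions every 3 min, starting 3 min after dosing. Score summed over 5 periods (max 15 per symptom). Mean ± SEM; Newman–Keuls test.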

[14] = system: Rattus norvegicus; experiment: Induction of LLR(lower lip retraction) by the compound in rats at a dose of 8 mg/kg; assay type: functional; procedure, shortened: as §4
[15] = organism: Rattus norvegicus; experiment: Effect on 8-OH-DAPT- induced behavioral syndrome(FT: forepaw treading) by the compound in reserpine pretreated rats at a dose of 4.; assay type: functional; procedure, shortened: as §1
[16] = organism: Rattus norvegicus; experiment: Effect on 8-OH-DAPT- induced behavioral syndrome(FBP: flat body posture) by the compound in reserpine pretreated rats at a dose of 8.; assay type: functional; procedure, shortened: as §1
[17] = organism: Rattus norvegicus; experiment: Induction of behavioral syndrome(FT: forepaw treading) by the compound in reserpine pretreated rats at a dose of 16.; assay type: functional; procedure, shortened: as §3
[18] = organism: Rattus norvegicus; experiment: Dose Inducing behavioral syndrome(FT: forepaw treading) by the compound in reserpine pretreated rats.; assay type: functional; procedure, shortened: as §5
[19] = organism: Rattus norvegicus; experiment: Effective dose of the required to inhibit symptoms produced by 8-OH-DPAT; assay type: functional; procedure, shortened: as §1
[20] = organism: Rattus norvegicus; experiment: Effect on 8-OH-DAPT- induced behavioral syndrome(FT: forepaw treading) by the compound in reserpine pretreated rats at a dose of 16.; assay type: functional; procedure, shortened: as §1
[21] = organism: Rattus norvegicus; experiment: Induction of behavioral syndrome(FT: forepaw treading) by the compound in reserpine pretreated rats at a dose of 8.; assay type: functional; procedure, shortened: as §3
[22] = system: Rattus norvegicus; experiment: Effect on 8-OH-DPAT-Induced LLR(lower lip retraction) in rats at a dose of 16 mg/kg; assay type: functional; procedure, shortened: as §2
[23] = organism: Rattus norvegicus; experiment: Induction of behavioral syndrome(FT: forepaw treading) by the compound in reserpine pretreated rats at a dose of.1; assay type: functional
[24] = system: Rattus norvegicus; experiment: Effect on 8-OH-DPAT-Induced LLR(lower lip retraction) in rats at a dose of 1 mg/kg; assay type: functional; procedure, shortened: as §2
[25] = system: Rattus norvegicus; experiment: Effect on 8-OH-DPAT-Induced LLR(lower lip retraction) in rats at a dose of 4 mg/kg; assay type: functional; procedure, shortened: as §2
[26] = organism: Rattus norvegicus; experiment: Induction of behavioral syndrome(FBP: flat body posture) by the compound in reserpine pretreated rats at a dose of.1; assay type: functional
[27] = organism: Rattus norvegicus; experiment: Effect on 8-OH-DAPT- induced behavioral syndrome(FBP: flat body posture) by the compound in reserpine pretreated rats at a dose of.1; assay type: functional
[28] = organism: Rattus norvegicus; experiment: Effect on 8-OH-DAPT- induced behavioral syndrome(FT: forepaw treading) by the compound in reserpine pretreated rats at a dose of.1; assay type: functional
[29] = organism: Rattus norvegicus; experiment: Effect on 8-OH-DAPT- induced behavioral syndrome(FT: forepaw treading) by the compound in reserpine pretreated rats at a dose of 2.; assay type: functional
[30] = system: Rattus norvegicus; experiment: Effect on 8-OH-DPAT-Induced LLR(lower lip retraction) in rats at a dose of 2 mg/kg; assay type: functional; procedure, shortened: as §2
[31] = organism: Rattus norvegicus; experiment: Induction of behavioral syndrome(FBP: flat body posture) by the compound in reserpine pretreated rats at a dose of 2.; assay type: functional; procedure, shortened: as §5
[32] = system: Rattus norvegicus; experiment: Induction of LLR(lower lip retraction) by the compound in rats at a dose of 4 mg/kg; assay type: functional; procedure, shortened: as §4
[33] = organism: Rattus norvegicus; experiment: Induction of behavioral syndrome(FT: forepaw treading) by the compound in reserpine pretreated rats at a dose of 2.; assay type: functional
[34] = organism: Rattus norvegicus; experiment: Effect on 8-OH-DAPT- induced behavioral syndrome(FBP: flat body posture) by the compound in reserpine pretreated rats at a dose of 2.; assay type: functional
[35] = system: Rattus norvegicus; experiment: Induction of LLR(lower lip retraction) by the compound in rats at a dose of 1 mg/kg; assay type: functional; procedure, shortened: as §4
[36] = system: Rattus norvegicus; experiment: Induction of LLR(lower lip retraction) by the compound in rats at a dose of 2 mg/kg; assay type: functional; procedure, shortened: as §4

COc1ccccc1N1CCN(C2CCC(N3C(=O)[C@H]4CCCC[C@H]4C3=O)CC2)CC1 (some centres not stated) gave an FBP mean score [1] of 11.6, an LLR score [2] of 1.1 and an FT mean score [3] of 0.2. For the same compound, the Ki [4] was 72 nM, the ED50 [5] was 11 mg/kg and the FT mean score [6] was 5.4. The LLR score [7] was 0.3, the FBP mean score [8] was 0.2 and the FBP mean score [9] was 3.2. The LLR score [10] was 0.3, the LLR score [11] was 2.3 and the FBP mean score [12] was 0.1. For the same compound, the FBP mean score [13] was 0.1, the LLR score [14] was 0.2 and the FT mean score [15] was 9.2. It also gave an FBP mean score [16] of 9.8, an FT mean score [17] of 0.1 and an ED50 [18] of 7.3 mg/kg. For the same compound, the ED50 [19] was 20 mg/kg, the FT mean score [20] was 2 and the FT mean score [21] was 0.2. The LLR score [22] was 1.6.

With COc1ccccc1N1CCN(CCCCN2C(=O)c3ccccc3C2=O)CC1 [NAN-190] the FT mean score [23] was 0.1, the FBP mean score [1] was 2.3 and the LLR score [24] was 1.7. It also gave an LLR score [25] of 0.6, an FT mean score [3] of 0.2 and an ED50 [5] of 2 mg/kg. For the same compound, the FT mean score [6] was 1.8, the FBP mean score [26] was 0.1 and the FBP mean score [8] was 0.1. The FBP mean score [27] was 12.4, the FT mean score [28] was 10.8 and the FBP mean score [12] was 0.2. The FT mean score [29] was 5.7, the FT mean score [15] was 6.2 and the LLR score [30] was 1.4. The FBP mean score [16] was 2.3, the ED50 [18] was 2.5 mg/kg and the ED50 [19] was 1.7 mg/kg. The FBP mean score [31] was 0.2, the LLR score [32] was 0.1 and the FT mean score [33] was 0.2. It also gave an FBP mean score [34] of 6, an FT mean score [21] of 0.1 and an LLR score [35] of 0.1. The LLR score [36] was 0.1.
